Reference: ChEMBL document CHEMBL1909516, “Synthesis of 9-substituted 2,3,4,9-tetrahydro-1H-carbazole derivatives and evaluation of their anti-prion activity in TSE-infected cells” (Eur J Med Chem, 2011)
The source made the active and inactive calls. The calls are words filed in the database; no cut-off is given here.

Columns and labels:
GT1-7 [1] = assay: Antiprion activity in human transmissible spongiform encephalopathies agent Fukuoka-1 prion infected mouse GT1-7 cells assessed as inhibition of proteinase K-resistant PrPres accumulation at […] after 3 days by Western blotting analysis; type: cell-based
Outline: (§1)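 GT1-7 mouse neuronal cells persistently infected with Fukuoka-1 agent, grown in DMEM with 10% FBS and penicillin G at 37 °C, 5% CO2. Seeded 3 × 10⁵ cells/well; 15 h later given compound diluted from 10 mM DMSO stock (control 0.1% DMSO). Lysate adjusted to 1 mg/mL protein, proteinase K 30 min 37 °C, pelleted, SDS-PAGE, anti-PrP M-20 Western blot. IC50 = 50% PrPres inhibition.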

GT1-7 [2] = assay: Antiprion activity in human transmissible spongiform encephalopathies agent Fukuoka-1 prion infected in mouse GT1-7 cells assessed as inhibition of proteinase K-resistant PrPres accumulation at 5 uM after 3 days by Western blot analysis relative to control; type: cell-based; outline: as §1
[3] = Cytotoxicity against human transmissible spongiform encephalopathies agent Fukuoka-1 prion infected mouse GT1-7 cells at 10 uM after 3 days; type: cell-based; details: gt1-7, 72 h
[4] = Antiprion activity in human transmissible spongiform encephalopathies agent Fukuoka-1 prion infected mouse GT1-7 cells assessed as inhibition of proteinase K-resistant PrPres accumulation after 3 days by Western blot analysis; type: cell-based; details: GT1-7, 72 h; outline: as §1
Mus musculus = species on record: Mus musculus; assay: Antiprion activity in scrapie infected mouse ScN2a-3-Ch cells assessed as inhibition of proteinase K-resistant PrPres accumulation at 5 uM after 3 days by Western blot analysis relative to control
Outline: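 Scrapie-infected ScN2a-3-Ch cells seeded at about 1 × 10⁵ cells/well and handled as in the GT1-7 assay. Compound diluted from 10 mM DMSO stock, with 0.1% DMSO control. Lysate protein adjusted to 1 mg/mL, then proteinase K digestion 30 min at 37 °C. Pellet analysed by Western blot for PrPres, expressed relative to control.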

GT1-7 [5] = assay: Antiprion activity in human transmissible spongiform encephalopathies agent Fukuoka-1 prion infected mouse GT1-7 cells assessed as inhibition of PrPC expression at 5 uM after 3 days absence of proteinase K digestion; type: cell-based
Outline: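 GT1-7 cells persistently infected with Fukuoka-1 agent, seeded 3 × 10⁵ cells/well. Compound from 10 mM DMSO stock added 15 h after seeding (vehicle 0.1% DMSO). Lysates adjusted to 1 mg/mL total protein (BCA). Run without proteinase K digestion, so PrPC is read by Western blot with M-20 anti-PrP antibody.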

GT1-7 [6] = assay: Ratio of compound IC50 over GJP14 IC50 for human transmissible spongiform encephalopathies agent Fukuoka-1 prion infected in mouse GT1-7 cells; type: cell-based

SMILES | inhibition (GT1-7 [1]) | further results
OC(CNCc1cccc(Cl)c1)Cn1c2c(c3ccccc31)CCCC2 (centres undefined) | Active | 
OC(CNCc1ccccc1Br)Cn1c2c(c3ccccc31)CCCC2 (centres undefined) | Active | 
OC(CNCc1cccnc1)Cn1c2c(c3ccccc31)CCCC2 (centres undefined) | Active | 
Cc1ccc(CNCC(O)Cn2c3c(c4ccccc42)CCCC3)cc1 (centres undefined) |  | inhibition (GT1-7 [2]): 32%; Activity [3]: Toxic
OC(CNCc1ccncc1)Cn1c2c(c3ccccc31)CCCC2 (centres undefined) | Active | 
OC(CNCc1cccc2ccccc12)Cn1c2c(c3ccccc31)CCCC2 (centres undefined) | Active | 
OC(CNCc1cccc(C(F)(F)F)c1)Cn1c2c(c3ccccc31)CCCC2 (centres undefined) |  | inhibition (GT1-7 [2]): 40%; Activity [3]: Toxic
c1ccc2c3c([nH]c2c1)CCCC3 | inactive | 
OC(CN1CCCCC1)Cn1ccc2ccccc21 (centres undefined) | inactive | 
OC(CNCc1ccc(F)cc1F)Cn1c2c(c3ccccc31)CCCC2 (centres undefined) | Active | 
COc1cccc(CNCC(O)Cn2c3c(c4ccccc42)CCCC3)c1 (centres undefined) |  | inhibition (GT1-7 [2]): 21%; Activity [3]: Toxic
OC(CNCc1ccccc1F)Cn1c2c(c3ccccc31)CCCC2 (centres undefined) | Active | 
COc1ccc(CNCC(O)Cn2c3c(c4ccccc42)CCCC3)cc1 (centres undefined) |  | inhibition (GT1-7 [2]): 23%; Activity [3]: Toxic
CCCCNCC(O)Cn1c2c(c3ccccc31)CCCC2 (centres undefined) | Active | 
OC(CNCc1ccccn1)Cn1c2c(c3ccccc31)CCCC2 (centres undefined) | Active | 
CC(C)(NCC(O)Cn1c2c(c3ccccc31)CCCC2)c1ccccc1 (centres undefined) |  | inhibition (GT1-7 [2]): 34%; Activity [3]: Toxic
OC(CNCc1ccc(C(F)(F)F)cc1)Cn1c2c(c3ccccc31)CCCC2 (centres undefined) | Active | 
OC(CN1CCCCC1)Cn1cccc1 (centres undefined) | inactive | 
Cc1cccc(CNCC(O)Cn2c3c(c4ccccc42)CCCC3)c1 (centres undefined) | Active | 
COc1ccccc1CNCC(O)Cn1c2c(c3ccccc31)CCCC2 (centres undefined) | Active | 
OC(CN1CCCCC1)Cn1c2c(c3ccccc31)CCCC2 (centres undefined) | Active | 

SMILES | inhibition (GT1-7 [1]) | further results
OC(CNCc1ccc(Br)cc1)Cn1c2c(c3ccccc31)CCCC2 (centres undefined) |  | inhibition (GT1-7 [2]): 25%; Activity [3]: Toxic
OC(CNCc1cccc(Br)c1)Cn1c2c(c3ccccc31)CCCC2 (centres undefined) | Active | 
OC(CNCc1c(Cl)cccc1Cl)Cn1c2c(c3ccccc31)CCCC2 (centres undefined) | Active | 
Cc1ccc2c(c1)c1c(n2CC(O)CN2CCCCC2)C(=O)CCC1 (centres undefined) |  | IC50 [4]: 8.54 µM
OC(CNC1CCCC1)Cn1c2c(c3ccccc31)CCCC2 (centres undefined) | Active | 
OC(CNCc1ccccc1C(F)(F)F)Cn1c2c(c3ccccc31)CCCC2 (centres undefined) | Active | 
OC(CNc1ccccc1)Cn1c2c(c3ccccc31)CCCC2 (centres undefined) | inactive | 
OC(CNCc1ccc(Cl)cc1)Cn1c2c(c3ccccc31)CCCC2 (centres undefined) |  | inhibition (GT1-7 [2]): 18%; Activity [3]: Toxic
O=C(CN1CCCC1)Nc1ccc(Cc2ccc(NC(=O)CN3CCCC3)cc2)cc1 |  | inhibition (GT1-7 [2]): 34%; IC50 [4]: 1.4 µM
OC(CN1CCCCC1)Cn1ccc2c1CCCC2 (centres undefined) | inactive | 
O[C@H](CNCc1ccccc1F)Cn1c2c(c3ccccc31)CCCC2 |  | IC50 [4]: 2.23 µM
OC(CNCc1ccccc1)Cn1c2c(c3ccccc31)CCCC2 (centres undefined) | Active | inhibition (GT1-7 [2]): 28%
Cc1ccccc1CNCC(O)Cn1c2c(c3ccccc31)CCCC2 (centres undefined) | Active | 
OC(CNCc1ccccc1Cl)Cn1c2c(c3ccccc31)CCCC2 (centres undefined) | Active | 
O[C@@H](CNCc1ccccc1F)Cn1c2c(c3ccccc31)CCCC2 |  | inhibition (Mus musculus): Active; inhibition (GT1-7 [5]): inactive; Ratio IC50 (GT1-7 [6]): 8; IC50 [4]: 1.11 µM
OC(CNCc1cc(F)ccc1F)Cn1c2c(c3ccccc31)CCCC2 (centres undefined) | Active | 
OC(CNCc1c(F)cccc1F)Cn1c2c(c3ccccc31)CCCC2 (centres undefined) | Active | 
OC(CN1CCOCC1)Cn1c2c(c3ccccc31)CCCC2 (centres undefined) | Active | 
OC(CNCc1cccc(F)c1)Cn1c2c(c3ccccc31)CCCC2 (centres undefined) | Active | 
OC(CNCc1ccc(F)cc1)Cn1c2c(c3ccccc31)CCCC2 (centres undefined) | Active | 
OC(CN1CCCCC1)Cn1c2ccccc2c2ccccc21 (centres undefined) | Active | 
